Laboratory results: ChEMBL document CHEMBL4033630, “Discovery of novel 7-azaindole derivatives bearing dihydropyridazine moiety as c-Met kinase inhibitors” (Eur J Med Chem, 2017)

Key:
[1] = biological target: Hepatocyte growth factor receptor (Homo sapiens, UniProt P08581); assay: Inhibition of c-Met (unknown origin) using poly (Glu, Tyr) 4:1 as substrate after 30 mins by HTRF assay
HT-29 [2] = assay: Cytotoxicity against human HT-29 cells after 72 hrs by MTT assay; conditions: HT-29, 72 h
A549 [3] = assay: Cytotoxicity against human A549 cells after 72 hrs by MTT assay; conditions: A549, 72 h
NCI-H460 = assay: Cytotoxicity against human H460 cells after 72 hrs by MTT assay; format: functional, cell-based; conditions: NCI-H460, 72 h
In short: (§1)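 Cells grown in MEM with 10% FBS. About 4 × 10³ cells per well, incubated 24 h at 37°C in 5% CO₂. Compound added at the indicated final concentrations, then 72 h culture. MTT at […] final for 4 h at 37°C. Three independent experiments; IC50 reported as mean.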

U-87 MG [4] = assay: Cytotoxicity against human U87MG cells after 72 hrs by MTT assay; format: functional, cell-based, U-87MG ATCC; in short: as §1
HT-29 [5] = assay: Potency index, ratio of foretinib IC50 to compound IC50 for human HT-29 cells; format: functional
A549 [6] = assay: Potency index, ratio of foretinib IC50 to compound IC50 for human A549 cells; format: functional
[7] = Potency index, ratio of foretinib IC50 to compound IC50 for human H460 cells; format: functional
U-87 MG [8] = assay: Potency index, ratio of foretinib IC50 to compound IC50 for human U87MG cells; format: functional, U-87MG ATCC
[9] = biological target: T1, Receptor-type tyrosine-protein kinase FLT3 (Homo sapiens, UniProt P36888); assay: Inhibition of Flt-3 (unknown origin) using poly (Glu, Tyr) 4:1 as substrate after 30 mins by HTRF assay
T1 sequence (P36888 whole entry): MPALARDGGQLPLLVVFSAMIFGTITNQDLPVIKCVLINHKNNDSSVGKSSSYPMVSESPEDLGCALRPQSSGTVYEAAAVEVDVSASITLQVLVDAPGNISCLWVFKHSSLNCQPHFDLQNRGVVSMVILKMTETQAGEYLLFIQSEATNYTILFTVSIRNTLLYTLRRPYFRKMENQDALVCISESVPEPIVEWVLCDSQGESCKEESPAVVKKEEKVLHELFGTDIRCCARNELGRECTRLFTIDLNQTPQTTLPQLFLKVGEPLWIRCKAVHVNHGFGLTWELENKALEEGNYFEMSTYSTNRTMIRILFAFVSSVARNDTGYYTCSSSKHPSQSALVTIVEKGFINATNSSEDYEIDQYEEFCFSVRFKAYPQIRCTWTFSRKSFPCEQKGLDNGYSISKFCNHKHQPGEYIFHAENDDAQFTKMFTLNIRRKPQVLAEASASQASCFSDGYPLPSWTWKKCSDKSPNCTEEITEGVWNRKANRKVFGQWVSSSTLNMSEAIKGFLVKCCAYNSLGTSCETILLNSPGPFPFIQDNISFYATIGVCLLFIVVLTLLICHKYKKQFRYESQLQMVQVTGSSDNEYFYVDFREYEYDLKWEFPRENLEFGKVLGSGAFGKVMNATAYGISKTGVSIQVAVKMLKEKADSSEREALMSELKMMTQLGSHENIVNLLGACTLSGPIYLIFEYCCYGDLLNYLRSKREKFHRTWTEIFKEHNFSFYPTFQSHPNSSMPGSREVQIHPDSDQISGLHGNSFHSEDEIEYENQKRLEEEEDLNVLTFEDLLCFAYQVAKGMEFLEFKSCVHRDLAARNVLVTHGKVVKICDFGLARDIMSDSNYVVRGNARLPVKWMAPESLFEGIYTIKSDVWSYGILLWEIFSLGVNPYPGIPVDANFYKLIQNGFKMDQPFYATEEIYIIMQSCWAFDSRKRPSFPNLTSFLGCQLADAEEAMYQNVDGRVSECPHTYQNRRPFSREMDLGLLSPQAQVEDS
In short: (§2)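 Purified kinase protein added to start the reaction on preloaded poly(Glu,Tyr) 4:1 substrate at 20 µg/mL. ATP 10 mM solution in HEPES 50 mM pH 7.0 buffer with DTT, MgCl₂, MnCl₂ and 0.1% NaN₃. Compounds added in 1% DMSO. Reaction run 30 min at 25°C, stopped with Streptavidin-XL665 plus Tk antibody cryptate, read at 320/615 nm. Percent inhibition taken against enzyme-free and full-enzyme controls; IC50 from inhibition curves.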

[10] = biological target: Platelet-derived growth factor receptor beta (Homo sapiens, UniProt P09619); assay: Inhibition of PDGFRbeta (unknown origin) using poly (Glu, Tyr) 4:1 as substrate after 30 mins by HTRF assay; in short: as §2
[11] = biological target: Mast/stem cell growth factor receptor Kit (Homo sapiens, UniProt P10721); assay: Inhibition of c-Kit (unknown origin) using poly (Glu, Tyr) 4:1 as substrate after 30 mins by HTRF assay; in short: as §2
[12] = biological target: Vascular endothelial growth factor receptor 2 (Homo sapiens, UniProt P35968); assay: Inhibition of VEGFR-2 (unknown origin) using poly (Glu, Tyr) 4:1 as substrate after 30 mins by HTRF assay; in short: as §2
[13] = biological target: Epidermal growth factor receptor (Homo sapiens, UniProt P00533); assay: Inhibition of EGFR (unknown origin) using poly (Glu, Tyr) 4:1 as substrate after 30 mins by HTRF assay; in short: as §2
Chain of Epidermal growth factor receptor (P00533 whole entry): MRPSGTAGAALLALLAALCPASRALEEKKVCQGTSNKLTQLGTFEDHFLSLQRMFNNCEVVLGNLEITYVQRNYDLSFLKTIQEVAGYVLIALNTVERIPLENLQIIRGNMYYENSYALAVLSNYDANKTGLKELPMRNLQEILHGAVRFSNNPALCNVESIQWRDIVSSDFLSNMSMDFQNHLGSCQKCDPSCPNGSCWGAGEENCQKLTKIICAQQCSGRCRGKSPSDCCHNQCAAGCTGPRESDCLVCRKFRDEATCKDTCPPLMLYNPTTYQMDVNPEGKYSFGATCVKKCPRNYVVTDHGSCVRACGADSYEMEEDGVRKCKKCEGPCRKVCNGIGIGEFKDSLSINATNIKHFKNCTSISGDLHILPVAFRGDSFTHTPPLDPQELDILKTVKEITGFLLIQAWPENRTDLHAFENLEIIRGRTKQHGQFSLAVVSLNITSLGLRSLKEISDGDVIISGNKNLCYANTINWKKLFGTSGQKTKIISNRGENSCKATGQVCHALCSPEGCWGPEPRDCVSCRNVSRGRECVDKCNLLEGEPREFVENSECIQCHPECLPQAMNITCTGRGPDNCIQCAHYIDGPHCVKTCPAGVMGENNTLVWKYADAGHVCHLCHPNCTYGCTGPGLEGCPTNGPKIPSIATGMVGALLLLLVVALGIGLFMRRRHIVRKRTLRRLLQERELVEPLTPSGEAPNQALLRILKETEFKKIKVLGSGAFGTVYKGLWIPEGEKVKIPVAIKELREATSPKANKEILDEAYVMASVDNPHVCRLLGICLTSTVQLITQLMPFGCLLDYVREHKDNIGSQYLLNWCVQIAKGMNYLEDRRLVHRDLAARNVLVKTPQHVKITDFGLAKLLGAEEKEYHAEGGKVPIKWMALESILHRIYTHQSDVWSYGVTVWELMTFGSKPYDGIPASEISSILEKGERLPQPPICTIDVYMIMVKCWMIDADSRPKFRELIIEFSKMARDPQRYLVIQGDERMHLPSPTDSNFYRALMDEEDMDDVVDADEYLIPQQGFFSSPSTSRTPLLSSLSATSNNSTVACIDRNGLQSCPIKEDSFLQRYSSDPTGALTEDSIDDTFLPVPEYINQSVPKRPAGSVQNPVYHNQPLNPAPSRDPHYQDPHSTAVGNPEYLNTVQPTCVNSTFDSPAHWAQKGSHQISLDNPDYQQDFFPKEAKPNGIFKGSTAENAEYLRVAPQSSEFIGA

Chain of Hepatocyte growth factor receptor (P08581 whole entry): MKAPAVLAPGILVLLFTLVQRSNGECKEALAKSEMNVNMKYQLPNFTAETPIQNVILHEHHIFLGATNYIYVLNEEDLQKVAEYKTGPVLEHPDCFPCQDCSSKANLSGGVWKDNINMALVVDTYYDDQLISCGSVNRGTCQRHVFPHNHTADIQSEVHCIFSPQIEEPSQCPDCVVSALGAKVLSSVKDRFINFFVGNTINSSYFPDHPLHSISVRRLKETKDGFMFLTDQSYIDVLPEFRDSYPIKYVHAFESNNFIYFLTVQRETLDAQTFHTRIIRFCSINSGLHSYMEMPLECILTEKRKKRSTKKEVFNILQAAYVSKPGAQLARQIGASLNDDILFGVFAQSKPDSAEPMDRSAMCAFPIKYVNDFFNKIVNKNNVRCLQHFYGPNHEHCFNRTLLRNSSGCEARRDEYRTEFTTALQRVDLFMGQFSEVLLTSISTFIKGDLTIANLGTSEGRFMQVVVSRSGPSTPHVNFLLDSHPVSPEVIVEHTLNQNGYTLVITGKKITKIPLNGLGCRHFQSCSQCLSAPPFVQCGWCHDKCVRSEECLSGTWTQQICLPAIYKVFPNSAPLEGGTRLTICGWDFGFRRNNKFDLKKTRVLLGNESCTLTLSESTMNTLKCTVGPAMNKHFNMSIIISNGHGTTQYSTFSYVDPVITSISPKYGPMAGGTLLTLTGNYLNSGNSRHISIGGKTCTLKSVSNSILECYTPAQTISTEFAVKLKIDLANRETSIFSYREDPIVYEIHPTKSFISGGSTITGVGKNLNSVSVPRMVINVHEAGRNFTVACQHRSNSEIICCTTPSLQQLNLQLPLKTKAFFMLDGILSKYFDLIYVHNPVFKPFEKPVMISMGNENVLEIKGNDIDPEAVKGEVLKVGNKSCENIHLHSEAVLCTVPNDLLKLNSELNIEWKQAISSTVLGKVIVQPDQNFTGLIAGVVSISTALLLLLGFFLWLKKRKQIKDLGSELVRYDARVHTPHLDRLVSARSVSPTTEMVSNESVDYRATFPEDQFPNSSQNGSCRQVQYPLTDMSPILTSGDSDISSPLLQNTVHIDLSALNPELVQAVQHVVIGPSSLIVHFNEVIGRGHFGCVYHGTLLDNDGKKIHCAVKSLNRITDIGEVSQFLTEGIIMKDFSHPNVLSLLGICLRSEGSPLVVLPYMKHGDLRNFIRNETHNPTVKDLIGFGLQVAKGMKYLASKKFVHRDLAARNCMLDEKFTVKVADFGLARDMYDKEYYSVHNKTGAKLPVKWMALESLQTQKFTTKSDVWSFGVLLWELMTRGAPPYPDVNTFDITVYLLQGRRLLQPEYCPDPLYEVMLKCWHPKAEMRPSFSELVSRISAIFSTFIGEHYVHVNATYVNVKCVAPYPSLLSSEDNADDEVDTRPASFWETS
Chain of Platelet-derived growth factor receptor beta (P09619 whole entry): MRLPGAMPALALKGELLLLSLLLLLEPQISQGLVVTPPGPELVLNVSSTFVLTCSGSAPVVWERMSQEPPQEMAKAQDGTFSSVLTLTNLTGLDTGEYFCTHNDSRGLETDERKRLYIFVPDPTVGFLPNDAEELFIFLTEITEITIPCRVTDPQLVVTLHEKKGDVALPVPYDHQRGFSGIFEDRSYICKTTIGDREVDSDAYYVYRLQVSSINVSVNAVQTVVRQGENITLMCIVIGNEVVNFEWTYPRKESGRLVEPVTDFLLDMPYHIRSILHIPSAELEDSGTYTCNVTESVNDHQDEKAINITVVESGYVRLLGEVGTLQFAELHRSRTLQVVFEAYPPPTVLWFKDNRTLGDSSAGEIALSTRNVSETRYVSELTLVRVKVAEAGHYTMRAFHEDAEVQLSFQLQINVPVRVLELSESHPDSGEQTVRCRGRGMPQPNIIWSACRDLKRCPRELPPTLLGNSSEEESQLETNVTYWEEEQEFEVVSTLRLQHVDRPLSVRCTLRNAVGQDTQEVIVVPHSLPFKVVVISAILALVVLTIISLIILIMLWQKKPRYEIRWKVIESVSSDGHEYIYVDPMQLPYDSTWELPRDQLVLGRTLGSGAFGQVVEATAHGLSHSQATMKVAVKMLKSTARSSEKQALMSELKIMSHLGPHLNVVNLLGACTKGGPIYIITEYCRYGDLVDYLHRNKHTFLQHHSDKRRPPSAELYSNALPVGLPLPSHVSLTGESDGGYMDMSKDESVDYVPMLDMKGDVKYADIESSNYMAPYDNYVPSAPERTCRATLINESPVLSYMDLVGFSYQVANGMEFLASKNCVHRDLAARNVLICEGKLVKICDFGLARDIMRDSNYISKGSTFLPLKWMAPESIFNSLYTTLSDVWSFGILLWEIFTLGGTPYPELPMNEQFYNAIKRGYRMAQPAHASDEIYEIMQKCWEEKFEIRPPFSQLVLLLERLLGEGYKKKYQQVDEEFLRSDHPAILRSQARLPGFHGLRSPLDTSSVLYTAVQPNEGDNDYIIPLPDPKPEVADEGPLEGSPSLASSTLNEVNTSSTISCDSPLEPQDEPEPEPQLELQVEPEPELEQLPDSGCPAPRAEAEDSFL
Chain of Mast/stem cell growth factor receptor Kit (P10721 whole entry): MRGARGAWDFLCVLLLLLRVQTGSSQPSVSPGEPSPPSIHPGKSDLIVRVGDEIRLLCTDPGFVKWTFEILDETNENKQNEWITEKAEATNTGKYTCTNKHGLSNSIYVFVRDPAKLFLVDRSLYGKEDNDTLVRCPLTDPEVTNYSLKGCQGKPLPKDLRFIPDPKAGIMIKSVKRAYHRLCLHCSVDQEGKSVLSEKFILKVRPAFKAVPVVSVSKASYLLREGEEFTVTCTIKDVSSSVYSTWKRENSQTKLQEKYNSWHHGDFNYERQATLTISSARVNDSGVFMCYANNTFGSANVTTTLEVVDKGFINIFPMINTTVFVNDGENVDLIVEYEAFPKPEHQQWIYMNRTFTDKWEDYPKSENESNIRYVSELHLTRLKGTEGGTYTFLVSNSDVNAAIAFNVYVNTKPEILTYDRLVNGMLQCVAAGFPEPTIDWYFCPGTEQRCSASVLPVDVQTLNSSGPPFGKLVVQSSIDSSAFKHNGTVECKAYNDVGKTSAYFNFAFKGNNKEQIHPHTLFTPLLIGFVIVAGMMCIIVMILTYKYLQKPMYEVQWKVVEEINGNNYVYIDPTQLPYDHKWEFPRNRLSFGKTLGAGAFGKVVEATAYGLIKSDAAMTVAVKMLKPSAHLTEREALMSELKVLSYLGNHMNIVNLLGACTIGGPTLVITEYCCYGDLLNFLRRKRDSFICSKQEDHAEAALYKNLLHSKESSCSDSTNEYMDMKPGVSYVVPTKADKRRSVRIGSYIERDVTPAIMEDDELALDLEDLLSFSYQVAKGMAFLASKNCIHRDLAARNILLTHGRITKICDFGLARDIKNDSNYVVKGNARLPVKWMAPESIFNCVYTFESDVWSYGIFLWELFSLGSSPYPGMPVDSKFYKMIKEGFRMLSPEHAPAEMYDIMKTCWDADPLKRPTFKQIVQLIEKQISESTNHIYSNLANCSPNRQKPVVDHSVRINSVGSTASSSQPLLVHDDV

SMILES	IC50 [1]	other results
Cc1ccc(C)c(-n2nc(C(=O)Nc3ccc(Oc4ccnc5c4ccn5C)cc3)c(C)cc2=O)c1	41.3 nM	
Cc1ccc(C)c(-n2nc(C(=O)Nc3ccc(Oc4ccnc5[nH]ccc45)cc3)c(C)cc2=O)c1	33.5 nM	
Cc1cc(=O)n(-c2ccccc2C(F)(F)F)nc1C(=O)Nc1ccc(Oc2ccnc3c2ccn3C)cc1	46.3 nM	
Cc1cc(=O)n(-c2ccc(F)cc2)nc1C(=O)Nc1ccc(Oc2ccnc3[nH]ccc23)c(F)c1	1.06 nM	IC50 (HT-29 [2]): 39 nM; IC50 (A549 [3]): 46 nM; IC50 (NCI-H460): 91 nM; IC50 (U-87 MG [4]): 760 nM; Ratio IC50 (HT-29 [5]): 6.4; Ratio IC50 (A549 [6]): 7.8; Ratio IC50 [7]: 3.2; Ratio IC50 (U-87 MG [8]): 1.3; IC50 [9]: 1.32 nM; IC50 [10]: 3.26 nM; IC50 [11]: 318 nM; IC50 [12]: 672 nM; IC50 [13]: 725 nM
Cc1cc(=O)n(-c2ccc(Cl)cc2Cl)nc1C(=O)Nc1ccc(Oc2ccnc3[nH]ccc23)c(F)c1	22.4 nM	
Cc1cc(=O)n(-c2ccc(F)cc2)nc1C(=O)Nc1ccc(Oc2ccnc3c2ccn3C)cc1	9.21 nM	
Cc1cc(=O)n(-c2cccc(C(F)(F)F)c2)nc1C(=O)Nc1ccc(Oc2ccnc3c2ccn3C)c(F)c1	29.3 nM	IC50 (HT-29 [2]): 360 nM; IC50 (A549 [3]): 620 nM; IC50 (NCI-H460): 520 nM; IC50 (U-87 MG [4]): 2310 nM
Cc1ccccc1-n1nc(C(=O)Nc2ccc(Oc3ccnc4[nH]ccc34)c(F)c2)c(C)cc1=O	10.3 nM	
Cc1cc(=O)n(-c2ccc(F)c(Cl)c2)nc1C(=O)Nc1ccc(Oc2ccnc3c2ccn3C)cc1	45.3 nM	
Cc1cc(=O)n(-c2ccccc2F)nc1C(=O)Nc1ccc(Oc2ccnc3c2ccn3C)cc1	14.4 nM	
Cc1cc(=O)n(-c2ccccc2C(F)(F)F)nc1C(=O)Nc1ccc(Oc2ccnc3[nH]ccc23)cc1	39.5 nM	
Cc1cc(=O)n(-c2ccc(Br)cc2F)nc1C(=O)Nc1ccc(Oc2ccnc3[nH]ccc23)c(F)c1	18.2 nM	
Cc1cc(=O)n(-c2cccc(C(F)(F)F)c2)nc1C(=O)Nc1ccc(Oc2ccnc3c2ccn3C)cc1	32.2 nM	
Cc1cc(=O)n(-c2cccc(Br)c2)nc1C(=O)Nc1ccc(Oc2ccnc3c2ccn3C)cc1	10.5 nM	
Cc1cc(=O)n(-c2ccc(Cl)cc2Cl)nc1C(=O)Nc1ccc(Oc2ccnc3c2ccn3C)cc1	49.2 nM	
Cc1cc(=O)n(-c2ccccc2F)nc1C(=O)Nc1ccc(Oc2ccnc3[nH]ccc23)c(F)c1	5.02 nM	
COc1ccc(-n2nc(C(=O)Nc3ccc(Oc4ccnc5[nH]ccc45)c(F)c3)c(C)cc2=O)cc1	18.3 nM	
Cc1cc(=O)n(-c2ccc(Br)cc2F)nc1C(=O)Nc1ccc(Oc2ccnc3c2ccn3C)cc1	36.2 nM	
Cc1cc(=O)n(-c2ccccc2C(F)(F)F)nc1C(=O)Nc1ccc(Oc2ccnc3[nH]ccc23)c(F)c1	11.2 nM	
Cc1cc(=O)n(-c2ccc(Cl)cc2Cl)nc1C(=O)Nc1ccc(Oc2ccnc3[nH]ccc23)cc1	56.3 nM	
Cc1cc(=O)n(-c2ccccc2)nc1C(=O)Nc1ccc(Oc2ccnc3c2ccn3C)cc1	19.5 nM	

Continued, in another order:

IC50 [1]	SMILES	other results
12.6 nM	Cc1cc(=O)n(-c2ccccc2F)nc1C(=O)Nc1ccc(Oc2ccnc3[nH]ccc23)cc1	
41.2 nM	Cc1cc(=O)n(-c2ccc(Br)cc2F)nc1C(=O)Nc1ccc(Oc2ccnc3[nH]ccc23)cc1	
11.6 nM	Cc1cc(=O)n(-c2cccc(F)c2)nc1C(=O)Nc1ccc(Oc2ccnc3[nH]ccc23)cc1	IC50 (HT-29 [2]): 210 nM; IC50 (A549 [3]): 420 nM; IC50 (NCI-H460): 190 nM; IC50 (U-87 MG [4]): 3420 nM
35.3 nM	Cc1cc(=O)n(-c2cccc(C(F)(F)F)c2)nc1C(=O)Nc1ccc(Oc2ccnc3[nH]ccc23)cc1	
18.3 nM	Cc1cc(=O)n(-c2ccccc2)nc1C(=O)Nc1ccc(Oc2ccnc3[nH]ccc23)cc1	
46.9 nM	COc1ccc(-n2nc(C(=O)Nc3ccc(Oc4ccnc5[nH]ccc45)cc3)c(C)cc2=O)cc1	
42.2 nM	Cc1cc(=O)n(-c2ccc(F)c(Cl)c2)nc1C(=O)Nc1ccc(Oc2ccnc3[nH]ccc23)cc1	
5.61 nM	Cc1cc(=O)n(-c2cccc(F)c2)nc1C(=O)Nc1ccc(Oc2ccnc3[nH]ccc23)c(F)c1	
15.3 nM	Cc1cc(=O)n(-c2cccc(F)c2)nc1C(=O)Nc1ccc(Oc2ccnc3c2ccn3C)cc1	IC50 (HT-29 [2]): 320 nM; IC50 (A549 [3]): 410 nM; IC50 (NCI-H460): 320 nM; IC50 (U-87 MG [4]): 8820 nM
19.1 nM	Cc1ccccc1-n1nc(C(=O)Nc2ccc(Oc3ccnc4[nH]ccc34)cc2)c(C)cc1=O	
8.42 nM	Cc1cc(=O)n(-c2ccc(F)cc2)nc1C(=O)Nc1ccc(Oc2ccnc3[nH]ccc23)cc1	IC50 (HT-29 [2]): 140 nM; IC50 (A549 [3]): 230 nM; IC50 (NCI-H460): 160 nM; IC50 (U-87 MG [4]): 5460 nM
